Bioassay records (PubChem BioAssay)
KCNQ1 block = inhibitors of human KCNQ1 channel, primary screen, cell-based, thallium flux, high-throughput; hit rate 1.3% among 310,000; CHO-K1 KCNQ1, FluxOR thallium flux fluorescence; stronger effect = higher value; AID 2642, 2010; Potassium voltage-gated channel subfamily KQT member 1 (Homo sapiens), P51787; B-score at 10 µM;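 active = compounds whose thallium flux B-score, printed positive for inhibition, exceeds three library SD while starting fluorescence stays within three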;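 also: channel opened by potassium depolarization with thallium stimulus after 20 min compound exposure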
KCNK3 block = human KCNK3 channel inhibitors, primary screen, CHO cells, FluxOR thallium flux, B-score. Potassium channel subfamily K member 3 (Homo sapiens), O14649. FluxOR fluorescence; stronger effect = lower value. B-score at 10 µM. hit rate 0.84% among 340,000;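 active = B-score under library mean minus 4 SD, starting fluorescence ratio at most library mean plus 5 SD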;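 also: more negative B-score means stronger inhibition of thallium flux through KCNK3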
KCNQ1 pot = potentiators or activators of KCNQ1 channel, primary screen, cell-based, thallium flux, high-throughput | hit rate 0.35% among 310,000 | CHO-K1 KCNQ1, thallium flux FluxOR fluorescence; stronger effect = higher value | B-score at 10 µM | Potassium voltage-gated channel subfamily KQT member 1 (Homo sapiens), P51787;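 active = fluorescence ratio B-score, a plate-corrected score, at least three library SD, with initial intensity B-score within 5 SD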
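Test system: CHO-K1 cells stably expressing KCNQ1 / Medium: assay buffer / Also added: depolarizing K+/Tl+ stimulus, K2SO4 and Tl2SO4 each 12.5 mM in 5x stock / Incubation: 90 min dye loading and 20 min compound exposure, both at room temperature / Signal: thallium influx via FluxOR fluorescence, kinetic imaging / Evaluation: B score of baseline-normalized fluorescence ratio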
KCNK9 inh = KCNK9 potassium channel inhibitors, primary screen, HEK293 cells, thallium flux; FluxOR thallium flux fluorescence; stronger effect = lower value; B-score at 10 µM; hit rate 1.2% among 310,000;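 active = ratio B-score over 3 SD below the library mean, with starting fluorescence within 5 SD of its mean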;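 also: negative B-score means less thallium flux so channel inhibition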
Target sequence (Q9NPC2 whole entry, looked up): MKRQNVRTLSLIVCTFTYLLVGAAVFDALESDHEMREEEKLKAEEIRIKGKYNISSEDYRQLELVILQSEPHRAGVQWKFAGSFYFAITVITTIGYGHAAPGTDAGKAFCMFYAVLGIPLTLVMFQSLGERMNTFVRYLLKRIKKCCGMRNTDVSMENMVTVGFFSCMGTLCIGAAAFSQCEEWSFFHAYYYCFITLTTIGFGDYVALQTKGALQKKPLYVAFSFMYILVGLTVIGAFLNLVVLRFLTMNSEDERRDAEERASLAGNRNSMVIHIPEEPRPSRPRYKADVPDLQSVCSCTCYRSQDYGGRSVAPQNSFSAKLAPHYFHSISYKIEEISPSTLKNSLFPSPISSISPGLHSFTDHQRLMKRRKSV
hERG rescue = hERG rescue from dofetilide block, primary screen, cell-based, CHO-hERG, FluxOR thallium flux, dofetilide IC70; hit rate 0.51% among 310,000; AID 1511, 2009; activation (rescue from dofetilide block), less the hit threshold, % at 10 µM; dofetilide IC70 present; Voltage-gated inwardly rectifying potassium channel KCNH2 (Homo sapiens), Q12809;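 active = activation above the mean of controls blocked by dofetilide plus 5 SD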;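 also: thallium influx through hERG after potassium depolarization seen as dye fluorescence rise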
Active calls of the source: *; i = inactive; · = no result given. Hits are enriched below; roughly 3.1% of the tested compounds scored in any of these assays.

SMILES	KCNQ1 block	KCNK3 block	KCNQ1 pot	KCNK9 inh	hERG rescue
C[C@@H]1CN([C@@H](C)CO)C(=O)Cc2cc(NC(=O)C3CCCCC3)ccc2O[C@H]1CN(C)S(=O)(=O)c1ccccc1	·	i	·	·	·
Cc1noc(-c2ccccc2)c1NC(=O)Nc1ccccc1	i	i	i	i	-7
CC(C)CC(C(=O)O)N1C(=O)C2C3C=CC(C2C1=O)C1C(=O)N(C(CC(C)C)C(=O)O)C(=O)C31 (stereo unspecified)	i	i	i	i	0
CCCCc1c(O)nc(SCC(=O)N2CCCCC2)n(-c2ccccc2C)c1=O	i	i	i	i	9.8*
COc1ccc(NC(=O)C(=O)NNC(=O)c2ccc(Cl)cc2Cl)cc1	i	i	62*	i	4.7*
Cc1ccc(/C=N/NC(=O)c2ccccc2OCc2ccc(F)cc2)o1	i	i	i	i	-6
CCn1ncc(Cl)c1C(=O)Nc1cc(Cl)ccc1Cl	i	i	i	i	-11
COc1ccc(C(=O)CC(=O)C(=O)Nc2ccc(C)c(Cl)c2)cc1	i	i	9*	i	17*
COc1ccc(-c2nc(CS(=O)CC(=O)NCCN3CCCCC3C)c(C)o2)cc1OC (stereo unspecified)	i	i	i	i	-10
C=CCN1C(=O)/C(=C2/Sc3ccc(OC)cc3N2CC)SC1=S	6*	i	i	i	-4
CC(C)c1ccc(S(=O)(=O)Nc2ccc(SC(F)F)cc2)cc1	i	i	i	i	-8
CCOC(=O)c1c(C)[nH]c(C(=O)CN(C)CC(=O)Nc2ccccc2Cl)c1C	·	-11*	·	·	·
COc1cc(-c2cc(C(=O)Nc3c(Cl)cc(Cl)cc3Cl)c3ccccc3n2)cc(OC)c1OC	7*	i	i	i	-13
CCOC(CNC(=O)CN1C(=O)COc2ccc(S(=O)(=O)N3CCCC3)cc21)OCC	i	i	i	i	-11
CSc1ccccc1NC(=O)C1=COCCO1	i	i	i	i	-14
O=C(Cc1ccccc1)Nc1ccccc1N1CCN(c2ccccc2)CC1	i	-8.7*	i	i	-10
CC(=O)Nc1ccc(S(=O)(=O)N2CCC(C(=O)NCc3ccncc3)CC2)cc1	i	i	i	i	-3
CCn1cc(C=C2C(=O)c3ccccc3C2=O)c2ccccc21	i	i	i	i	-6
COc1ccc(S(=O)(=O)N2CCN(CCOc3ccc(Br)cc3)CC2)cc1OC	·	i	·	·	·
Cc1ccc(C(=O)OCC(=O)Nc2sc3c(c2C#N)CCCC3)cc1NC(=O)c1ccco1	i	i	19*	i	-4
CCOc1ccc(C(=O)N2CCC3(CC2)NCCc2[nH]cnc23)cc1OCC	i	i	i	i	-5
O=S(=O)(c1ccc(Br)s1)N1CCN(c2ccc(F)cc2)CC1	i	i	i	i	-10
Cc1ccccc1Cn1nc(C)c(NC(=O)c2ccccc2)c1C	i	i	i	i	7.6*
CCc1ccc(/C=C2\Oc3c(ccc(O)c3CN3CCN(C)CC3)C2=O)cc1	8*	i	i	i	-22
Cc1sc2nc(C(C)C)nc(SCC(=O)NCc3ccco3)c2c1C	i	i	12*	i	8.7*
SMILES	KCNQ1 block	KCNK3 block	KCNQ1 pot	KCNK9 inh	hERG rescue
C=CC[C@H]1CC(C)=C[C@H](CC=C)N1C(=O)c1cc(COc2ccccc2SC)on1	8*	i	i	i	-13
CCOc1cc(/C=N/NC(=O)c2ccncc2)ccc1OC(=O)c1ccco1	i	i	i	i	-11
CC(Oc1ccc(Br)cc1Br)C(=O)Nc1cccnc1Cl (stereo unspecified)	i	i	i	i	-13
Fc1ccc2nc(Nc3nc4c(F)cc(F)cc4s3)sc2c1	i	i	i	i	5.0*
O=C1/C(=C/Nc2ccc3c(c2)OCO3)CCc2ccccc21	6*	i	i	i	-13
CCCCOC(=O)c1ccc(NC(=O)/C=C/c2cccs2)cc1	13*	i	i	i	-14
CCC(C)n1c(=S)[nH]c2c(sc3ccc([N+](=O)[O-])cc32)c1=O (stereo unspecified)	i	i	i	i	105*
COc1ccc(NC(=O)c2ccccc2NS(=O)(=O)c2ccc(C)cc2)c([N+](=O)[O-])c1	i	i	i	i	-10
CCn1c(SCC(=O)N2CCN(c3ccccc3)CC2)nc2c(c1=O)SC(C)C2 (stereo unspecified)	i	i	i	i	-16
COCCN(Cc1cc2ccc(C)cc2[nH]c1=O)S(=O)(=O)c1ccccc1	i	i	i	i	-9
Cc1sc(NC(=O)CSC2=NCCS2)nc1-c1ccccc1	i	i	i	i	-7
Cc1occc1C(=O)Nc1cccc([N+](=O)[O-])c1	i	i	i	i	8.6*
COc1ccc(C(=O)NCCc2ccccc2F)cc1OC1CCN(C(C)=O)CC1	i	i	i	i	-11
Cc1ccc(S(=O)(=O)N(C)C)cc1NC(=O)COC(=O)/C(=C/c1ccc(F)cc1)c1cccs1	i	i	i	-7.3*	-7
O=C(Nc1ccc([N+](=O)[O-])cc1)Nc1cnccn1	12*	i	i	i	-16
O=C(CCN1C(=O)S/C(=C\c2ccc(F)cc2)C1=O)Nc1ccc(O)cc1C(=O)O	i	i	i	i	-2
CN(c1ccccc1)S(=O)(=O)c1cccc(C(=O)OCC(=O)NCc2ccco2)c1	i	i	i	i	11*
Cn1nc(C(F)(F)F)c(/C=N/OC(=O)c2ccccc2)c1SCc1ccccc1Cl	i	i	i	-7.9*	-9
O=C(CSc1nc2cc(Cl)ccc2s1)NC1CCCc2ccccc21 (stereo unspecified)	i	i	i	-7.8*	-3
COc1ccc(CC(=O)Nc2nc(-c3cccnc3)cs2)cc1	i	i	i	i	-5
O=C(NC1CCN(Cc2ccc(Cl)cc2Cl)CC1)c1ccccc1	i	i	i	i	-5
CC(=O)NC(=S)Nc1ccc(S(=O)(=O)N(C)Cc2ccccc2)cc1	i	i	i	i	-8
O=C(CNC(=O)c1ccccc1)NCc1ccc(Cl)cc1	i	i	18*	i	28*
